Data on 19 molecules can be found in PubChem BioAssay.

The nature of test [1]: Her2 expression decrease, cell viability multiplex – SKBR3 breast tumor cells, AlphaScreen, ATP viability, primary screen (AID 461;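 active = Her2 level under about 52% in both replicate screens, with viability over 70% of control, limit read from the data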;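 as to Her2 level: lower value means less Her2 protein in the cells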;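 as to viability: percent of carrier control wells set as 100% viability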). The following applies: SKBR3 Her2 protein level, 18-24 h, measured here: SKBR3 viability, ATP luminescence, at 10 µM. (Bead proximity is the source of the signal in Alpha formats.)
Test [2] deals with Receptor tyrosine-protein kinase erbB-2 (Homo sapiens) (UniProt P04626). The description is as above. The note with it: 18-24 h, at 10 µM, stronger effect = lower value.
Sequence of Receptor tyrosine-protein kinase erbB-2 (Homo sapiens) (P04626 whole entry, looked up): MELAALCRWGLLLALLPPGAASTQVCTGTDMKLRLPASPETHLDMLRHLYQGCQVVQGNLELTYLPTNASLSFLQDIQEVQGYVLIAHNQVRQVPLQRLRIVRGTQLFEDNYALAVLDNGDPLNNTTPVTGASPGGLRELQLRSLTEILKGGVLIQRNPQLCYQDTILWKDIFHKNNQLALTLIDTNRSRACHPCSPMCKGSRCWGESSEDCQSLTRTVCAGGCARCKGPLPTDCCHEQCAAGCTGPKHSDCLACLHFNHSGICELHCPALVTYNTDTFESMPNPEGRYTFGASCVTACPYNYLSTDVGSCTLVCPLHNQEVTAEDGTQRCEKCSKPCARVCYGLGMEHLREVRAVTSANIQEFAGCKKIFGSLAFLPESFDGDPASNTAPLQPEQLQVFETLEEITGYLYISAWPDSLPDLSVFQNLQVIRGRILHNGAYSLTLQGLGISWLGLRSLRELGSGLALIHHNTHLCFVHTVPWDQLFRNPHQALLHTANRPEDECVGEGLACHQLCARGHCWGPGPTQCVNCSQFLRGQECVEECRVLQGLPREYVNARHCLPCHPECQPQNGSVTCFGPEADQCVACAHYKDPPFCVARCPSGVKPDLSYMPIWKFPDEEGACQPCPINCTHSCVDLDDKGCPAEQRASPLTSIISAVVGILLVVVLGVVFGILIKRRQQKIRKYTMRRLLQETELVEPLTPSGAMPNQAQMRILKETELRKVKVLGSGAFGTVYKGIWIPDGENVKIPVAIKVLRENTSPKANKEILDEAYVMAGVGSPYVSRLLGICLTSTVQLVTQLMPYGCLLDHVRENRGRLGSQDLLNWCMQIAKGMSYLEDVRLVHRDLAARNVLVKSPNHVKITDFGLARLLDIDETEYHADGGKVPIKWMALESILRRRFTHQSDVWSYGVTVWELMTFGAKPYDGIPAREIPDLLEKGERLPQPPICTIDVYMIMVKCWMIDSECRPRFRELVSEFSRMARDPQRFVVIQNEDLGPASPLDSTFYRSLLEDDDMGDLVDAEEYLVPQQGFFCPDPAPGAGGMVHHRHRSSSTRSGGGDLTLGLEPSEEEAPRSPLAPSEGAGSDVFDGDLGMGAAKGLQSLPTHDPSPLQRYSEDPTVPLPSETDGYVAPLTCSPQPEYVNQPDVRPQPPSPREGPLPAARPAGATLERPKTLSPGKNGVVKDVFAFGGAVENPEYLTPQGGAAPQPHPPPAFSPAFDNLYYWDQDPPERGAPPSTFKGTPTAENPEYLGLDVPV
Test [3] is described as follows: reduced viability of SK-BR-3 breast cancer cells – cell-based, 24 h, human, pilot screen (AID 572).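 Also: compound exposure lasted between 18 and 24 h rather than exactly 24 h; 100% = carrier-treated control wells.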 The following applies: SK-BR-3 viability, CellTiter-Glo luminescence, at 10 µM, stronger effect = lower value. For orientation: Cellular ATP, detected with luciferase, serves as a proxy for viable cell number.
The nature of test [4]: HUVEC growth inhibition – cell-based, human, primary screen (AID 575;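 active = viability at or below 30% in both replicate assays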;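 also: 100% = median of untreated cell wells with 0.1% DMSO on each plate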). The note with it: HUVEC proliferation, CellTiter-Glo luminescence, 72 h; at 10 µM; stronger effect = lower value. The method, boiled down:
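Test system: primary human umbilical vein endothelial cells. Quantity: 1250 cells/well. Compound: single 10 µM dose, 0.1% DMSO, from 5x medium stock. Timing: 72 h treatment at 37 °C. Detection: ATP-based CellTiter-Glo luminescent read. Benchmarks: vehicle and MePR control wells. Format: 384-well plates coated with collagen.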

Test [5] is described as follows: H69AR cell proliferation blockers – human, duplicate replicates, primary screen (AID 580;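 active = viability at or under a set limit in both replicates, limit being median viability minus 3 SD, cut at about 48% in these data, passing the limit was not always enough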;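 also: 100% = mean luminescence of untreated wells and 0% = no signal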). The following applies: H69AR lung tumor cells viability, ATP luminescence, 72 h; at 10 µM; stronger effect = lower value.
Test [6] is described as follows: MRP1 drug-resistance reversers in H69AR cells – cell-based, doxorubicin co-treatment, pilot screen (AID 601;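 active = viability loss from added drug above about 55%, and viability with drug at most 40%, in both replicates, limit read from the data, passing the limit was not always enough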). The note with it: CellTiter-Glo, 72 h, at 10 µM; for differential viability (reversal): stronger effect = higher value.
Test [7] can be described thus: yeast transport mutant growth inhibition pilot in 384-well plates, post-Golgi transport modulator project (AID 636; in the data active = inhibition above about 31%). The following applies: absorbance 615 nm, about 18 h, stronger effect = higher value.
Test [8] in a line: growth suppression of yeast trafficking mutant, preliminary HTS, modulators of trafficking downstream of Golgi apparatus project, 1536-format plate, OD 615 nm (AID 637; in the data active = inhibition above about 30%). The following applies: yeast transport mutant growth, absorbance 615 nm, 18 h; stronger effect = higher value.
[9] abbreviates: H69AR cells + 2 uM doxorubicin, measured here: viability with 2 uM doxorubicin, stronger effect = lower value.
[10] abbreviates: H69AR cells, compound alone cytotoxicity.

Where “and” joins values, the source holds several entries; their conditions need not be identical. Identical values can stand only once. Calls of active or inactive are those of the source.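 The calls were made as follows, unless noted: active = viability at or below 10% of carrier control in both of two separate runs; inconclusive = viability at or below 10% in only one of the two runs; inactive = the rest.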

Broadly, the viability is a read-out of living cells in per cent, often relative to untreated cells. For the molecule `CC1(C)O[C@@H]2C[C@H]3[C@@H]4CCC5=CC(=O)C=C[C@]5(C)[C@@]4(F)[C@@H](O)C[C@]3(C)[C@]2(C(=O)CO)O1`, the viability in test [1] was 90.5%; in test [3], 90.5% (inactive); in test [4], 103% (inactive); in test [5], 92.8% (inactive); in test [6] (setting [9]), 103%; in test [6] (setting [10]), 92.8%. Also, the Her2 level in test [2] is 128% (inactive). In test [6] (H69AR cells + 2 uM doxorubicin), the differential viability (reversal) was -10.5% (inactive).

In the case of `CC[N+](C)(C)Cc1ccccc1Br`, the viability in test [1] was 102%; in test [3], 102% (inactive); in test [4] it was 107% (inactive); in test [5], 98.8% (inactive); in test [6] (setting [9]), 103%; in test [6] (setting [10]), 98.8%. For the same molecule, the Her2 level in test [2] was 92% (inactive). In addition, the differential viability (reversal) in test [6] (H69AR cells + 2 uM doxorubicin) is -4.18% (inactive).

Consider `Nc1ccc2cn[nH]c2c1`, for which the viability was 100% in test [1]; 100% (inactive) in test [3]; 82.2% (inactive) in test [4]; 93.1% (inactive) in test [5]; 111% in test [6] (setting [9]); 93.1% in test [6] (setting [10]). The Her2 level in test [2] is 128% (inactive). Moreover, the differential viability (reversal) in test [6] (H69AR cells + 2 uM doxorubicin) is -18.1% (inactive).

`Cc1cn([C@H]2C=C[C@@H](CO)O2)c(=O)[nH]c1=O`: the viability in test [1] is 94%; in test [3], 94% (inactive); in test [4], 104% (inactive); in test [5], 109% (inactive); in test [6] (setting [9]) it was 86.2%; in test [6] (setting [10]) it was 109%. The Her2 level in test [2] was 94.5% (inactive). The differential viability (reversal) in test [6] (H69AR cells + 2 uM doxorubicin) is 22.8% (inactive).

In the case of `c1ccc(CN(CC2=NCCN2)c2ccccc2)cc1`, the viability in test [1] was 91.5% and 100%; in test [3], 91.5% (inactive) and 100% (inactive); in test [4], 94.1% (inactive) and 87.9% (inactive); in test [5], 93.2% (inactive) and 96.6% (inactive); in test [6] (setting [9]), 86.6% and 97.9%; in test [6] (setting [10]), 93.2% and 96.6%. Also, the Her2 level in test [2] is 114% (inactive) and 91.5% (inactive). Also, the differential viability (reversal) in test [6] (H69AR cells + 2 uM doxorubicin) was 6.63% (inactive) and -1.34% (inactive).

Consider `CCC(=O)O[C@@H]1CC(=O)O[C@H](C)CC=CC=C[C@@H](O)[C@H](C)C[C@H](CC=O)[C@H](O[C@H]2O[C@H](C)[C@@H](O[C@H]3C[C@@](C)(O)[C@@H](OC(=O)CC)[C@H](C)O3)[C@H](N(C)C)[C@H]2O)[C@H]1OC`, for which the viability in test [1] was 93.5%; in test [3], 93.5% (inactive); in test [4], 109% (inactive); in test [5], 95.3% (inactive); in test [6] (setting [9]), 100%; in test [6] (setting [10]), 95.3%. In addition, the Her2 level in test [2] is 126% (inactive). The differential viability (reversal) in test [6] (H69AR cells + 2 uM doxorubicin) is -4.97% (inactive).

As for `CC(=O)NS(=O)(=O)c1ccc(N)cc1`, the viability in test [1] was 118%; in test [3], 118% (inactive); in test [4], 90% (inactive); in test [5], 102% (inactive); in test [6] (setting [9]), 95.4%; in test [6] (setting [10]), 102%. Moreover, the Her2 level in test [2] was 124% (inactive). In test [6] (H69AR cells + 2 uM doxorubicin), the differential viability (reversal) is 6.32% (inactive).

With `CCC(NC(C)C)C(O)c1ccc(O)c2[nH]c(=O)ccc12` (stereo unspecified), the viability was 108% in test [1]; 108% (inactive) in test [3]; 107% (inactive) in test [4]; 94.4% (inactive) in test [5]; 82.7% in test [6] (setting [9]); 94.4% in test [6] (setting [10]). In addition, the Her2 level in test [2] was 94.5% (inactive). For the same molecule, the differential viability (reversal) in test [6] (H69AR cells + 2 uM doxorubicin) is 11.7% (inactive).

Consider `NS(=O)(=O)c1cc2c(cc1Cl)NC(C(Cl)Cl)NS2(=O)=O` (stereo unspecified), for which the viability in test [1] is 102%; in test [3], 102% (inactive); in test [4] it was 106% (inactive); in test [5], 93.9% (inactive); in test [6] (setting [9]), 104%; in test [6] (setting [10]) it was 93.9%. The Her2 level in test [2] was 112% (inactive). Further, the differential viability (reversal) in test [6] (H69AR cells + 2 uM doxorubicin) is -9.8% (inactive).

In the case of `NC(Cc1ccc(Oc2ccc(O)cc2)cc1)C(=O)O` (stereo unspecified), the viability was 92.5% in test [1]; 92.5% (inactive) in test [3]; 107% (inactive) in test [4]; 80.8% (inactive) in test [5]; 73.1% in test [6] (setting [9]); 80.8% in test [6] (setting [10]). Further, in test [2], the Her2 level is 97% (inactive). Also, in test [6] (H69AR cells + 2 uM doxorubicin), the differential viability (reversal) is 7.61% (inactive).

On to `C[N+]12CCC(CC1)C(OC(=O)C(O)(c1ccccc1)c1ccccc1)C2` (stereo unspecified), for which the viability in test [1] was 97.5%; in test [3] it was 97.5% (inactive); in test [4] it was 100% (inactive); in test [5], 90.7% (inactive); in test [6] (setting [9]), 78.7%; in test [6] (setting [10]), 90.7%. Besides, in test [2], the Her2 level is 96.5% (inactive). Also, the differential viability (reversal) in test [6] (H69AR cells + 2 uM doxorubicin) was 11.9% (inactive).

As for `CCCCN(CCCC)CCCOC(=O)c1ccc(N)cc1`, the viability in test [1] is 92%; in test [3], 92% (inactive); in test [4] it was 111% (inactive); in test [5] it was 90.7% (inactive); in test [6] (setting [9]), 99.2%; in test [6] (setting [10]) it was 90.7%. Moreover, the Her2 level in test [2] is 106% (inactive). For the same molecule, in test [6] (H69AR cells + 2 uM doxorubicin), the differential viability (reversal) is -8.53% (inactive).

With `CCCC(=O)O[C@]1(C(=O)COC(C)=O)CC[C@H]2[C@@H]3C[C@H](F)C4=CC(=O)C=C[C@]4(C)[C@@]3(F)[C@@H](O)C[C@@]21C`, the viability is 95% in test [1]; 95% (inactive) in test [3]; 96.9% (inactive) in test [4]; 95.6% (inactive) in test [5]; 104% in test [6] (setting [9]); 95.6% in test [6] (setting [10]). In addition, the Her2 level in test [2] is 97.5% (inactive). Moreover, the differential viability (reversal) in test [6] (H69AR cells + 2 uM doxorubicin) was -8.84% (inactive).

Take `O=C(NCC1CCCCN1)c1cc(OCC(F)(F)F)ccc1OCC(F)(F)F` (stereo unspecified): the viability in test [1] is 86%; in test [3] it was 86% (inactive); in test [4], 91.8% (inactive); in test [5], 97.9% (inactive); in test [6] (setting [9]) it was 102%; in test [6] (setting [10]), 97.9%. The Her2 level in test [2] was 101% (inactive). In addition, the differential viability (reversal) in test [6] (H69AR cells + 2 uM doxorubicin) is -4.55% (inactive).

For the molecule `C[C@]12C=CC(=O)C=C1CC[C@H]1[C@@H]3C[C@@H](O)[C@](O)(C(=O)CO)[C@@]3(C)C[C@H](O)[C@@]12F`, the viability was 94% in test [1]; 94% (inactive) in test [3]; 101% (inactive) in test [4]; 106% (inactive) in test [5]; 109% in test [6] (setting [9]); 106% in test [6] (setting [10]). Moreover, the Her2 level in test [2] is 110% (inactive). For the same molecule, in test [6] (H69AR cells + 2 uM doxorubicin), the differential viability (reversal) was -2.81% (inactive).

One may read the inhibition as the change of the read-out against control, counted positive when it falls. As to `O=C(CCS(=O)(=O)c1cc(Br)cc2c1N(C(=O)C1CC1)CC2)NCC1CCCO1` (stereo unspecified), the viability in test [1] is 122%; in test [3] it was 122% (inactive); in test [4] it was 95.5% (inactive); in test [5] it was 81.8% (inactive); in test [6] (setting [9]), 85.4%; in test [6] (setting [10]), 81.8%. For the same molecule, the Her2 level in test [2] was 110% (inactive). Moreover, the differential viability (reversal) in test [6] (H69AR cells + 2 uM doxorubicin) was -3.57% (inactive). In addition, the inhibition is 0.51% (inactive) in test [7] and 11.8% (inactive) in test [8].

With `O=C(O)c1cccnc1Nc1cccc(C(F)(F)F)c1`, the viability is 100% in test [1]; 100% (inactive) in test [3]; 86.4% (inactive) in test [4]; 108% (inactive) in test [5]; 94.5% in test [6] (setting [9]); 108% in test [6] (setting [10]). The Her2 level in test [2] is 98.5% (inactive). The differential viability (reversal) in test [6] (H69AR cells + 2 uM doxorubicin) is 13.5% (inactive).

Regarding `COc1ccc(/C=C(/C#N)c2cccnc2)cc1OC`, the viability was 92% in test [1]; 92% (inactive) in test [3]; 96.9% (inactive) in test [4]; 103% (inactive) in test [5]; 96.7% in test [6] (setting [9]); 103% in test [6] (setting [10]). Also, the Her2 level in test [2] is 97.5% (inactive). For the same molecule, the differential viability (reversal) in test [6] (H69AR cells + 2 uM doxorubicin) is 6.09% (inactive).

For the molecule `COc1ccc(-n2c(COc3ccccc3)nnc2SCc2ccc(C#N)cc2)cc1`, the viability is 88% in test [1]; 88% (inactive) in test [3]; 81% (inactive) in test [4]; 76.4% (inactive) in test [5]; 54.1% in test [6] (setting [9]); 76.4% in test [6] (setting [10]). In addition, in test [2], the Her2 level was 93% (inactive). Also, the differential viability (reversal) in test [6] (H69AR cells + 2 uM doxorubicin) was 22.4% (inactive). Also, the inhibition is 0% (inactive) in test [7] and -7.82% (inactive) in test [8].
